Screening results as filed in PubChem.
Only some compounds are listed: those with a hit (about 1.6% of all), similar ones and a draw of the others.
HMGR II inh: E. faecalis class II HMG-CoA reductase inhibition. inhibition, % at 10 µM. hit rate 0.41% among 190,000. purified E. faecalis HMGR, NADPH absorbance 340 nm kinetic;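 active means inhibition above a set limit, the median over all tested compounds plus 3 SD, cut at about 9.5% in these data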;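 further: enzyme runs in reverse so mevalonate oxidation gives rising NADPH absorbance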
ABCG2 inh: inhibitors of human ABCG2 transporter, ABCB1 counter-screen | IgMXP3 cells, JC-1 efflux, flow cytometry | inhibition, % at 6.6 µM | hit rate 0.1% among 190,000;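 active means inhibition above 80%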
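Test system: ABCG2 IgMXP3 and barcoded ABCB1 CCRF-Adr cell mix; Schedule: cells with compound and JC-1, 10 min at 25 °C, rotating, no wash; Technique: flow cytometry of retained JC-1 fluorescence; Measure: % inhibition of efflux relative to nicardipine and DMSO; Controls: nicardipine high and DMSO low controls.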
p47phox inh: blocks human p47phox regulatory protein of NADPH oxidases | p47phox/p22phox peptide binding, fluorescence polarization, 2 h | inhibition, % at 24.7 µM | hit rate 0.53% among 220,000 | AID 1274;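 active means inhibition above about 30%, limit read from the data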
Diaphorase inh: inhibits diaphorase or chemically oxidizes, flagging diaphorase assay artifacts. diaphorase resazurin-to-resorufin fluorescence, NADH, 16 min; bacterial (C. kluyveri) enzyme, not human. hit rate 0.69% among 190,000. AID 1217. inhibition, % at 20 µM;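 active means primary screen inhibition at 20 µM above a set limit, cut at about 50% in these data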
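Detection: fluorescence of resorufin formed from resazurin, Ex 544/Em 590 nm; test system: Clostridium kluyveri diaphorase enzyme; amount: 0.14 U/mL diaphorase, enzyme working solution; times: 16-min room-temperature incubation before reading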
ABCB1 inh: blocks JC-1 efflux by human ABCB1 transporter. P08183. CCRF-Adr cells, flow cytometry. inhibition, % at 6.6 µM. hit rate 0.067% among 190,000. AID 1326; in the data active means inhibition above about 40%;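 further: higher value means more JC-1 retained so stronger ABCB1 efflux block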
Diaphorase act: diaphorase activation or chemical reduction counter-screen; hit rate 0.005% among 190,000; Diaphorase/resazurin coupled assay, resorufin fluorescence, 16 min; hits give high values; 1 = vehicle wells, 0 = NADH-free wells; activation factor at 20 µM;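 active means diaphorase activity raised at least twofold by the compound at 20 µM; inactive means activation factor below 2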
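Measured by – red resorufin fluorescence at 544/590 nm excitation/emission · Test system – Clostridium kluyveri diaphorase, purified enzyme · Incubation – reaction time 16 min, room temperature · Buffer or medium – 50 mM HEPES pH 7.4 with 4.542 mM MgCl2, 0.005% Tween 20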
Hits are given with their value; n = inactive; x = no result shown.

SMILES	HMGR II inh	ABCG2 inh	p47phox inh	Diaphorase inh	ABCB1 inh	Diaphorase act
COc1ccc(F)cc1C(=O)C1CCCN(Cc2ccc(Oc3ncccn3)cc2)C1 (stereo unspecified)	n	n	n	n	n	n
Cc1ccc(S(=O)(=O)N2CCOCC2)cc1NC(=O)CSc1nnc2cc(C)c3ccccc3n12	n	n	n	54	n	n
COc1ccccc1/C=N/NC(=O)CN(C1=NS(=O)(=O)c2ccccc21)c1ccccc1	n	n	n	n	n	n
Cc1cccc2cc(CN(Cc3ccco3)C(=O)Nc3cccc(C#N)c3)c(Cl)nc12	n	n	n	n	n	n
CCc1ccccc1S(=O)(=O)Cc1ccc(C(=O)NCc2cccs2)o1	9.8	n	n	n	n	n
Cc1cc(C(=O)NCC2CCCO2)n(-c2ccccc2)n1 (stereo unspecified)	n	n	n	n	n	n
COCCCn1c(C)c(C(C)=O)cc(NC(=O)c2ccccc2)c1=O	11	n	n	n	n	n
COc1ccc(/C=N/NC(=O)CN(C2=NS(=O)(=O)c3ccccc32)c2ccccc2)cc1	n	n	30.6	n	n	n
COc1ccc(Br)cc1C1CC(=O)N2CN(C)CSC2=C1C#N (stereo unspecified)	n	n	n	n	n	n
C=CCn1c(C)c(C(C)=O)c(N2CCCC2)nc1=S	n	n	n	56	n	n
COc1cc2c(C)nc3c(c(C)nn3-c3ccccc3)c2cc1OC	n	n	n	n	n	n
CC(=O)NS(=O)(=O)c1ccc(NC(=O)c2ccc3c(c2)C(=O)N(CCC(C)C)C3=O)cc1	n	n	59	n	n	n
O=C(N/N=C/c1cc2c3c(c1O)CCCN3CCC2)c1ccccc1O	n	n	n	63	n	n
CC(C)(C)c1ccc(OCC(=O)NNC(=O)CCc2ccccc2)cc1	n	n	60.6	n	n	n
CCOc1cc(/C=N/NC(=O)Nc2ccccc2)ccc1O	n	n	74.9	n	n	n
CN1OCC(S(=O)(=O)c2ccccc2)C1c1ccccc1 (stereo unspecified)	n	n	n	n	n	n
COc1ccc(N(CC(=O)N2CCN(c3ccccc3)CC2)S(=O)(=O)c2c(C)noc2C)cc1	n	n	n	n	n	n
CCOC(=O)c1c(OCC)[nH]c2c1cc(O)c1ccccc12	n	n	n	74	n	n
Cc1cc(C)cc(N(C(=O)CNS(=O)(=O)c2ccccc2)C(C(=O)NCc2ccccc2)c2ccc(C)o2)c1 (stereo unspecified)	n	n	n	n	n	n
COc1cc2c(cc1OC)C(c1ccccc1)N(C(=O)CCl)CC2 (stereo unspecified)	n	n	n	n	n	n
COCCCN1C(=O)C(=O)/C(=C(/O)c2ccc(OC)cc2)C1c1ccc(O)c(OC)c1 (stereo unspecified)	12	n	n	n	n	n
CCn1c2ccccc2c2cc(/C=N/n3cnnc3)ccc21	n	n	n	n	n	n
COc1cccc(-n2nc3c(=O)n(Cc4ccccc4Cl)nc(C)c3c2C)c1	n	n	84.1	n	n	n
COc1cccc(OC)c1OCCCN1CCOCC1	n	n	n	53	n	n
O=C(Nc1ccc(N2CCOCC2)cc1)C1CCN(C(=O)OCc2ccccc2)CC1	x	x	n	x	x	x
SMILES	HMGR II inh	ABCG2 inh	p47phox inh	Diaphorase inh	ABCB1 inh	Diaphorase act
COc1cc(C(=O)OCC(=O)Nc2c(F)cccc2F)cc(OC)c1C	n	n	n	n	n	n
CN(C)[C@@H](CO)c1nnc([C@H](CC(=O)O)NC(=O)C2CCNCC2)o1	n	n	n	n	n	n
COCCn1c(SCC(=O)N2CCCc3ccccc32)nc2c(c1=O)SC(C)C2 (stereo unspecified)	n	n	n	n	n	n
O=C(CNC(=O)c1ccco1)N/N=C/c1c[nH]c2ccccc12	9.7	n	n	n	n	n
COc1ccc2c(c1)C(=NNC(=O)c1ccccn1)c1cc(OC)ccc1-2	n	n	48.9	n	n	n
O=C(Nc1cccnc1)c1ccccc1F	n	n	n	n	n	n
O=c1c(Cl)c(O)c2cccc3c4ccccc4n1c23	n	n	n	52.3	n	n
CCOc1ccc(N(CC(=O)N2CCN(c3ccccc3)CC2)S(=O)(=O)c2c(C)noc2C)cc1	n	n	43	n	n	n
CCC(C)n1c(SCC(=O)NCCc2ccc(S(N)(=O)=O)cc2)nc2ccsc2c1=O (stereo unspecified)	n	n	n	n	n	n
